Molecules are shown by their SMILES. A number with no mark means an inactive call. Results filed as inconclusive are left out. Active and inactive are the calls of the source.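 Rule for the calls, unless noted: active = RAM network inhibition above 8.4% in each of two replicates, 3 SD over the compound average; inconclusive = above 8.4% inhibition in only one replicate; inactive = 8.4% inhibition or less in each replicate.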

Results on 18 molecules are retold here after PubChem BioAssay.

Assay [1] in a line: S. cerevisiae growth inhibition in permissive medium (OD615), pilot counter-assay for S. cerevisiae lifespan shortening project, permissive growth control (AID 705;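 active = growth inhibition above 25% in both replicates, a cutoff set 3 SD above the mean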). Particulars: OD615, 24 h, at 10 µM, stronger effect = higher value. A digest of the protocol:
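Material: engineered DeaD yeast; compound dosing: one dose 10 µM, DMSO 0.25% final; measure: yeast growth inhibition indicated by reduced 24 h OD615; detection: OD615 turbidity read; incubation: cells pre-grown 4 h, then 24 h compound exposure, 30 °C humidified; medium: permissive synthetic complete medium with raffinose and galactose carbon sources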

The nature of assay [2]: S. cerevisiae growth inhibition in restrictive medium, OD615, pilot screen, restrictive growth control, yeast lifespan reduction project (AID 706;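 active = growth inhibition above a set limit, 3 SD over mean compound inhibition, in both replicates, cut at about 43% in these data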;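 note: modified DeaD lifespan yeast strain shifted to restrictive glucose medium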). Conditions: OD615, 48 h, at 10 µM, stronger effect = higher value. A digest of the protocol:
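material = engineered S. cerevisiae DeaD strain | medium = glucose-based CSMM-D restrictive medium | times = 4 h pre-incubation, 48 h exposure at 30 °C | technique = OD615 absorbance reading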

A short description of assay [3]: doxorubicin toxicity protection in MRP-1 cells – H69AR cells, CellTiter-Glo, duplicate, MRP-1 activator project, pilot screen (AID 807;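 active = viability increase at or above a cutoff of the median across tested compounds plus 3 SD, cut at about 8.5% in these data, passing the limit was not always enough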;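 note: compound pretreatment 18-22 h then 72 h combined with doxorubicin; 0% = doxorubicin alone and 100% = vehicle without doxorubicin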). Particulars: H69AR viability with doxorubicin, CellTiter-Glo luminescence; at 10 µM; stronger effect = higher value. For orientation: In ATP-based viability assays light output follows the ATP content of the culture.
Assay [4] in a line: viability of HCT116 without oncogenic beta-catenin – human colon tumor cells, pilot screen (AID 823;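 active = cell viability at or below a set limit in both duplicate runs, the limit being the all-compound median minus 4 SD, cut at about 23% in these data, passing the limit was not always enough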;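 note: 0% = wells killed by 20 µM Hyamine and 100% = untreated DMSO cell wells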). Particulars: HCT116 beta-catenin knockout viability, CellTiter-Glo, 60 h; at 10 µM; stronger effect = lower value.
Assay [5] in a line: viability of PTEN-null HCT116 cells – cell-based, HCT116 clonal line, CellTiter-Glo, pilot screen (AID 824;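 active = viability at or below 27.92% in each of two runs, the all-compound median minus 4 SD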;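 note: 0% = 20 µM Hyamine control and 100% = vehicle cell control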). Particulars: HCT116 PTEN-deleted viability, 60 h, at 10 µM, stronger effect = lower value.
Assay [6] is described as follows: RAM pathway blockade in budding yeast – dse1pr::URA3 reporter, 5-FOA selection, pilot screen (AID 869;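 active = inhibition over a set limit, the all-compound mean plus 3 SD, in both replicate runs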;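 note: 0% = DMSO wells with no growth and 100% = 10 µM 1-NA-PP1 with full growth; RAM network block rescues cells from 5-FOA so hits raise OD615 growth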). Particulars: S. cerevisiae dse1pr::URA3 5-FOA growth, OD615, 2 d; at 10 µM; stronger effect = higher value; strain carries analog-sensitive mutant Cbk1 kinase.
A short description of assay [7]: RAM signaling pathway blockade in yeast – S. cerevisiae, Pdr1DBD-CYC8 efflux-inhibited sensitized strain, primary screen (AID 1298).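 Note: 0% = DMSO untreated cells without growth and 100% = 10 µM 1-NA-PP1 full growth; higher means more yeast growth rescued from 5-FOA killing.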 Particulars: S. cerevisiae cbk1-as DSE1-URA3 strain, 5-FOA growth OD615, 2 d; at 50 µM; stronger effect = higher value.

What is called viability is a read-out of living cells in per cent, often relative to untreated cells. What is called inhibition is the relative decrease from the control value, in per cent. `Cc1c(C(=O)N2CCCc3ccccc32)sc2nc(-c3ccccc3)cn12`: the figures for the growth inhibition in assay [1] and in assay [2] were -8.77% and 0.195%, respectively. In assay [3], the viability increase was -2.82%. For the same molecule, the figures for the viability in assay [4] and in assay [5] were 65.9% and 68.4%, respectively. Further, the inhibition in assay [6] is 2.46%. The RAM network inhibition in assay [7] is 5.58%.

With `Cc1cc(C)n(-c2nc3ccccc3c3nc(C)nn23)n1`, the growth inhibition in assay [1] is -10.5%; in assay [2] it was -2.51%. The viability increase in assay [3] is -0.57%. Also, the viability is 104% in assay [4] and 101% in assay [5]. The inhibition in assay [6] was 0.195%. Also, the RAM network inhibition in assay [7] was 4.75%.

As to `O=C(CCS(=O)CCC(=O)NCc1ccccc1)NCc1ccccc1`, the values for the growth inhibition in assay [1] and in assay [2] were -2.28% and 6.21%, respectively. In addition, in assay [3], the viability increase is -0.32%. The viability was 97.9% in assay [4] and 102% in assay [5]. Besides, the inhibition in assay [6] is 0.92%. In addition, the RAM network inhibition in assay [7] was 4.15%.

For the molecule `CCOC(=O)C1C(=O)Oc2ccc3ccccc3c2C1C1CCOC1=O` (stereo unspecified), the growth inhibition in assay [1] is -5.13%; in assay [2] it was -1.85%. For the same molecule, the viability increase in assay [3] was -2.53%. Moreover, the viability in assay [4] is 99.5%; in assay [5], 97.6%. In addition, in assay [6], the inhibition is 0.105%. The RAM network inhibition in assay [7] was -1.08%.

Turning to `Nc1nnc(CCc2ccccc2)s1`, the growth inhibition in assay [1] was -1.91%; in assay [2], 8.1%. Also, the viability increase in assay [3] is 0.12%. For the same molecule, the results for the viability in assay [4] and in assay [5] were 96.2% and 98.9%, respectively. Further, in assay [6], the inhibition was 1.77%. Besides, the RAM network inhibition in assay [7] was 0.62%.

In the case of `CCCc1nc(SCC(=O)NCc2ccc3c(c2)OCO3)c2c(=O)n(C)c(=O)n(C)c2n1`, the figures for the growth inhibition in assay [1] and in assay [2] were 1.28% and 7.41%, respectively. Further, the viability increase in assay [3] was -6.51%. The viability in assay [4] is 61.1%; in assay [5], 57.5%. In addition, in assay [6], the inhibition is 2.25%. For the same molecule, the RAM network inhibition in assay [7] was 5.66%.

On to `Cc1cccc(-c2nc(CS(=O)CC(=O)N3CCc4ccccc4C3)c(C)o2)c1` (stereo unspecified), for which the growth inhibition in assay [1] was 0.13%; in assay [2] it was 20.1%. Further, the viability increase in assay [3] was -4.54%. Besides, the viability was 84.8% in assay [4] and 88.8% in assay [5]. Also, the inhibition in assay [6] is 0.385%. Moreover, the RAM network inhibition in assay [7] is 3.23%.

Turning to `CCOC(=O)CSCc1nc(-c2ccc(Cl)cc2)oc1C`, the growth inhibition was -11.6% in assay [1] and -8.34% in assay [2]. Besides, the viability increase in assay [3] was 1.98%. Besides, the viability was 94.8% in assay [4] and 89.8% in assay [5]. Moreover, the inhibition in assay [6] is 1.97%. In addition, the RAM network inhibition in assay [7] was -1.32%.

In the case of `CN(C)c1nc(N)nc(N(c2ccccc2)c2ccccc2)n1`, the growth inhibition in assay [1] was -12.3%; in assay [2], -28.1%. The viability increase in assay [3] is -2.5%. In addition, the values for the viability in assay [4] and in assay [5] were 93.6% and 90.8%, respectively. Besides, the inhibition in assay [6] is -0.635%. Also, the RAM network inhibition in assay [7] was 2.96%.

Take `Cc1nc2cc(C(=O)O)ccc2n1-c1ccccc1`: the values for the growth inhibition in assay [1] and in assay [2] were -11.5% and -0.12%, respectively. In addition, in assay [3], the viability increase is -2.1%. Further, the viability in assay [4] was 109%; in assay [5], 94.8%. Also, in assay [6], the inhibition was 1.99%. For the same molecule, the RAM network inhibition in assay [7] is 1.31%.

On to `CCCCN(C(=O)NC(=O)C1=C(N2CCOCC2)/C(=C/c2ccccc2)CC1)S(C)(=O)=O`, for which the values for the growth inhibition in assay [1] and in assay [2] were -2.54% and -6.07%, respectively. For the same molecule, the viability increase in assay [3] is -2.95%. Further, the viability in assay [4] was 86.1%; in assay [5] it was 89.8%. The inhibition in assay [6] is 0.17%. Besides, in assay [7], the RAM network inhibition was -0.73%.

Consider `Clc1ccc(CCNc2ncnc3nc[nH]c23)cc1`, for which the growth inhibition in assay [1] is 12.7%; in assay [2], 48.5% (active). The viability increase in assay [3] was 0.89%. For the same molecule, the values for the viability in assay [4] and in assay [5] were 74.7% and 77%, respectively. Further, the inhibition in assay [6] was -0.895%. In assay [7], the RAM network inhibition is 2.97%.

`CCCCNC(=O)CS(=O)Cc1nc(-c2ccc(C)cc2)oc1C` (stereo unspecified): the results for the growth inhibition in assay [1] and in assay [2] were -7.66% and 0.83%, respectively. Further, the viability increase in assay [3] is -2.08%. Also, the values for the viability in assay [4] and in assay [5] were 87.4% and 88.5%, respectively. Moreover, the inhibition in assay [6] is -0.365%. Moreover, the RAM network inhibition in assay [7] is 2.19%.

Turning to `Cn1c(=O)c2cc(S(=O)(=O)NC(C(=O)N3CCCCCC3)c3ccccc3)ccc2n(C)c1=O` (stereo unspecified), the results for the growth inhibition in assay [1] and in assay [2] were -16.6% and -23.3%, respectively. Moreover, the viability increase in assay [3] is -1.22%. Besides, the viability in assay [4] is 104%; in assay [5], 89.1%. In addition, in assay [6], the inhibition was 0.175%. In addition, the RAM network inhibition in assay [7] was 2.61%.

`Cn1nc(-c2ccc(Cl)cc2)c2cc(C(=O)N3CCN(c4ccccc4)CC3)sc21`: the growth inhibition is -0.325% in assay [1] and -3.28% in assay [2]. The viability increase in assay [3] was -5.26%. Moreover, the figures for the viability in assay [4] and in assay [5] were 71.2% and 72.2%, respectively. Moreover, the inhibition in assay [6] was 3.44%. In assay [7], the RAM network inhibition was 5.19%.

As for `CCOC(=O)C1=C(C)NC(C)=C(C(=O)OCC)C1c1nc2ccccc2[nH]1`, the growth inhibition was -21.8% in assay [1] and -11.2% in assay [2]. The viability increase in assay [3] was -1.33%. For the same molecule, the viability in assay [4] is 96.2%; in assay [5] it was 96.3%. Also, the inhibition in assay [6] is 0.96%. For the same molecule, in assay [7], the RAM network inhibition is 1.43%.

For `CCOC(=O)NCCc1ccc(OC)cc1`, the values for the growth inhibition in assay [1] and in assay [2] were -4.17% and 5.72%, respectively. For the same molecule, the viability increase in assay [3] was 1.36%. Also, the viability in assay [4] is 99.9%; in assay [5], 95.8%. For the same molecule, the inhibition in assay [6] is 1.83%. In assay [7], the RAM network inhibition was 0.56%.

For `CCOC(=O)c1ccc(NC(=O)NS(=O)(=O)c2ccc(C)cc2)cc1`, the growth inhibition in assay [1] was -7.83%; in assay [2] it was -3.95%. For the same molecule, the viability increase in assay [3] is -1.46%. Further, the viability in assay [4] is 105%; in assay [5], 94%. The inhibition in assay [6] is 3.13%. For the same molecule, in assay [7], the RAM network inhibition was 6.08%.
